Sampled rows, rich in hits. Any-hit rate of the full collection: about 2.7%.
E-selectin induc = E-selectin induction on HUVECs; activation, % at 7.58 µM; AID 686992; HUVEC E-selectin immunofluorescence imaging; normalized: neutral wells 0, TNF-alpha wells 100; P16581; 0.37% of 260,000 active;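 active = mean E-selectin-positive cell signal at least 10% of the positive control, reached in at least 60% of replicates, without over 20% cell loss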
Target sequence (P16581 whole entry, looked up): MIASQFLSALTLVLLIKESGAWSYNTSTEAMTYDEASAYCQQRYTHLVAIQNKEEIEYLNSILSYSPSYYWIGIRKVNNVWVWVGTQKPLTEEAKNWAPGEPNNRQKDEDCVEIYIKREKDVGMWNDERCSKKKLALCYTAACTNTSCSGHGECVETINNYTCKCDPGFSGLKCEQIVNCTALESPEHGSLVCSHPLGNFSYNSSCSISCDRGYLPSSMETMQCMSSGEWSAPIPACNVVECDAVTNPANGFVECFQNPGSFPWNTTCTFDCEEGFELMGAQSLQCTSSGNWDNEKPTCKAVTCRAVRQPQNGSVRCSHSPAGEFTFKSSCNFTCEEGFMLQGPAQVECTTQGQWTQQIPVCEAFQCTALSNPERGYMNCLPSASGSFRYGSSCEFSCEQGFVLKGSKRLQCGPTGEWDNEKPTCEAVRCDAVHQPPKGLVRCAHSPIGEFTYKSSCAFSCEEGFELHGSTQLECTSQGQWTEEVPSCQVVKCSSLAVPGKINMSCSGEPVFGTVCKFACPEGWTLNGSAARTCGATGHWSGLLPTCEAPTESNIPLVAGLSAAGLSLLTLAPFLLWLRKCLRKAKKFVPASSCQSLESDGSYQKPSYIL
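Test system: HUVEC; input: 3,000 HUVEC/well; measured by: immunofluorescence imaging; read-out: % PE-positive cells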
S100A4 inh HTS = inhibitors of human S100A4 binding to myosin IIA peptide; P26447; S100A4/TAMRA-MyoIIA peptide fluorescence polarization; inhibition, % at 10.7 µM; 0.14% of 360,000 active;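 active = mean inhibition of at least 70% across replicates, with every replicate also reaching that level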
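System – human S100A4 monomer protein, biochemical binding assay · Buffer or medium – Calcium-containing HEPES buffer, pH 7.2 · Timing – 5 min between mix addition and reading · Also added – TAMRA-labelled myosin IIA heavy-chain peptide probe, 5 nM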
FGF22 binding = binders of recombinant human FGF22 by thermal shift; activity (Tm shift, normalised), % at 9.99 µM; SYPRO orange fluorescence; percent of sucrose octasulfate shift, DMSO zero; 1.5% of 340,000 active; AID 651658;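 active = mean Tm shift, scaled 0 neutral to 100 positive control, at about 1.3% or above, every replicate too, limit read from the data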
Env fusion inh = HIV envelope-mediated fusion inhibition | HeLa-JRFL Env/CEM21 cell fusion, luciferase | inhibition, % at 12.3 µM | 1.1% of 360,000 active | AID 651610;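 active = mean replicate inhibition score of at least 50 and every replicate individually at or above 50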;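 note: 0% = plate neutral controls and 100% = maraviroc near 300 nM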
CFTR F508del cor = correctors of CFTR F508del function in bronchial epithelial cells; CFBE cells, YFP halide quenching; stimulated with forskolin plus potentiator P3; % fluorescence drop versus neutral controls; activity (quench increase), % at 7.58 µM; 0.36% of 350,000 active; AID 720511;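 active = mean added fluorescence quench of at least 8% versus neutral control, with both replicates also reaching 8%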;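 note: cells transiently co-express mutant CFTR-F508del with the halide-sensitive YFP; corrector assay measuring rescue of mutant channel to the surface after 24 h compound exposure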
* = called active by the depositor; / = not tested or not shown; ! = repeats disagree; [ ] = another dose, or the depositor's remark.

SMILES	E-selectin induc	S100A4 inh HTS	FGF22 binding	Env fusion inh	CFTR F508del cor
CNC(=S)Nc1ccc(OC)c(OC)c1	/	/	/	-12	/
CCC(=O)N1[C@H](C#N)[C@H](c2ccccc2-c2cccc(C)c2)[C@@H]1CO	0	-9	0	/	0
COc1ccc2c3c(n(C)c2c1)[C@@H](CO)N(S(=O)(=O)c1ccc(C)cc1)CC31CCN(S(=O)(=O)c2ccc(C)cc2)CC1	0	-6	0	/	6
Cc1cc(C)c(C(=O)COC(=O)CN2C(=O)NC3(CCCC3)C2=O)cc1C	0	-2	43*	16	-5
CCOC(=O)c1c(CSc2ccccc2)oc2cc(Br)c(O)c(CN(C)C)c12	/	16	-1	127*	1
COc1ccc(S(=O)(=O)N(C)C[C@@H]2Oc3ncc(/C=C/c4ccccc4)cc3C(=O)N([C@H](C)CO)C[C@@H]2C)cc1	1	43	0	55*![16.7 µM]	1
O=C(CN(Cc1ccccc1F)S(=O)(=O)c1ccc(Cl)cc1)NCCC1=CCCCC1	/	/	/	69*	/
CC(C)(C)C1COc2ccccc2N1C(=O)c1cccc(Cl)c1 (configuration not stated)	3	2	0	32	9.5*
CCCN1[C@@H]2c3ccc(-c4ccc(F)cc4)c(=O)n3C[C@@H]2[C@@H](CO)[C@@H]1C(=O)N[C@@H](C)c1ccccc1	0	-1	0	/	0
Cc1ccc(S(=O)(=O)N(C)C[C@H]2Oc3ccc(N(C)C)cc3CC(=O)N([C@H](C)CO)C[C@H]2C)cc1	0	-7	-1	/	0
O=C1CN(C(=O)c2c(F)cccc2F)C(c2ccccc2)c2cc(Br)ccc2N1 (configuration not stated)	3	-4	0	47	-2
CNC[C@@H]1Oc2ncc(/C=C/c3ccccc3)cc2C(=O)N([C@H](C)CO)C[C@H]1C	3	/	/	/	-3
CN1CCN(C(=O)c2ccc(-n3cccn3)nc2)CC1	0	3	43*	10	-1
C[C@@H](NC(=O)C[C@H]1CC[C@@H](NC(=O)C2CCOCC2)[C@@H](CO)O1)c1ccccc1	0	-9	0	-24[16.7 µM]	1
COC(=O)c1cc([N+](=O)[O-])c(-n2cncn2)c([N+](=O)[O-])c1	0	0	43*	12	-7
COc1cccc(NC(=O)c2cnc(SCC(=O)NCc3ccc4c(c3)OCO4)n(C)c2=O)c1	1	4	0	/	8.1*
OC[C@@H]1Nc2ccc(C#Cc3cccc(F)c3)cc2[C@@H]2NCC[C@H]12	1	-3	/	/	2
O=C(NC1CCCCC1)C(c1ccc(F)cc1)N(Cc1ccco1)C(=O)c1csnn1 (configuration not stated)	13	-5	0	63*	-2
CC(C)NC(=O)Nc1ccc2c(c1)C(=O)N(C)[C@@H]1CC[C@@H](CC(=O)NCC(F)(F)F)O[C@@H]1CO2	105*	/	0	-8[16.7 µM]	2
COc1ccc2c3c([nH]c2c1)[C@H](CO)N(C(=O)c1ccccc1)CC31CN(S(=O)(=O)c2cccs2)C1	0	/	0	/	0
C[C@H]1CN([C@@H](C)CO)C(=O)c2cc(C#CC3(O)CCCC3)cnc2O[C@H]1CN(C)C(=O)CC1CC1	-1	3	1	5[16.7 µM]	0
COCOc1cccc(CN2CCC2(C)C(=O)Nc2ccc(C)c(O)c2)c1 (configuration not stated)	0	3	0	4	8.8*
Cc1ccccc1C(=O)NCCN1CCOCC1	/	1	44*	0	-3
CS(=O)(=O)N1CC(=O)N2[C@H](CO)[C@H](c3ccc(C#Cc4cccc(F)c4)cc3)[C@@H]2C1	0	3	/	/	0
COCC(=O)N(C)C[C@H]1Oc2ncc(C#CCC3CCCC3)cc2C(=O)N([C@@H](C)CO)C[C@H]1C	2	15	-1	-15[16.7 µM]	0
SMILES	E-selectin induc	S100A4 inh HTS	FGF22 binding	Env fusion inh	CFTR F508del cor
C[C@@H]1CCCCO[C@@H](CN(C)C(=O)Nc2cccc3ccccc23)[C@@H](C)CN([C@H](C)CO)C(=O)c2cc(NC(=O)C3CCCCC3)ccc2O1	0	9	0	-11[16.7 µM]	-1
COc1cc(OC)c2c(-c3cccc(-c4ccc(OC)c(OC)c4)c3)cc(=O)oc2c1	1	-6	0	-57	9.2*
Cc1nn(-c2ccc([N+](=O)[O-])cc2)c2c1C(c1ccc(OC(F)F)cc1)N1C(=N2)C(=O)Nc2ccccc21 (configuration not stated)	/	-6	43*	36	-4
O=C(NC1CCCC1)C(c1ccc(F)cc1)N(Cc1ccccc1)C(=O)c1csnn1 (configuration not stated)	0	-1	-1	54	4
O=C(Cn1cc(C(F)(F)F)ccc1=O)Nc1ccc2c(c1)OCO2	0	0	43*	24	7
Cc1noc(C)c1NC(=O)N(C)C[C@@H]1OCCCC[C@H](C)Oc2ccc(NC(=O)Cc3ccccc3)cc2C(=O)N([C@@H](C)CO)C[C@@H]1C	0	-6	0	-21[16.7 µM]	-1
CCc1ccccc1NC(=S)NC1CC2CCC(C1)N2Cc1ccc(F)cc1 (configuration not stated)	/	3	1.5*	-7	-1
CN1/C(=C\C=C2/C(=O)Oc3ccccc3C2=O)C(C)(C)c2ccccc21	5	178*	0	-2	4
COc1ccccc1N(C(=O)c1snc(C(N)=O)c1N)C(C(=O)NCc1ccccc1)c1ccc(C)o1 (configuration not stated)	33*	-2	0	6	-2
CC(=O)OCC(=O)NCCCOc1cccc(CN2CCCCC2)c1	0	0	0	0	8.3*
C[C@H]1CN([C@@H](C)CO)C(=O)CCCn2cc(nn2)CO[C@H]1CN(C)S(=O)(=O)c1ccc(Oc2ccccc2)nc1	0	-7	-1	/	-1
COc1ccc(S(=O)(=O)N(C)C[C@H]2Oc3ccc(NS(=O)(=O)c4c(C)noc4C)cc3C(=O)N([C@H](C)CO)C[C@@H]2C)cc1	1	-9	0	-8	-2
CCc1ccccc1NC(=O)CN1CCN(C(=O)CNC(=O)Cc2cccc3ccccc23)CC1	0	6	0	/	0
Cc1nn(CC(=O)NC2CC2)c(C)c1S(=O)(=O)N(C)C	0	0	43*	-1	1
CC1=NN(c2ccc(C)c(C)c2)C(=O)/C1=C\C=C\c1ccc([N+](=O)[O-])o1	/	-4	43*	-56	-4
CCCn1c(=S)[nH]c2cc(C(=O)N3CCN(C(=O)OCC)CC3)ccc2c1=O	/	-1	0	-3	-2
COc1ccc(C2CC(c3ccccc3)=NN2C(=O)COC(=O)CNC(=O)c2ccccc2)cc1 (configuration not stated)	-8	3	0	19	0
Cc1ccc(S(=O)(=O)N(C)C[C@@H]2Oc3ccc(NC(=O)Cc4ccccc4)cc3C(=O)N([C@@H](C)CO)C[C@H]2C)cc1	3	-32	0	/	-1

Compound activity as filed in PubChem BioAssay.
